Shown are actives, neighbours in structure and some others; about 2.5% of the full set was active somewhere.
DSG3 Ab inh = inhibitors of pemphigus antibody binding to DSG3, primary screen, biochemical, bead-based, flow cytometry, scFv-GFP. Desmoglein-3 (Homo sapiens), P32926. binding (percent of control), % at 10 µM. hit rate 0.48% among 310,000. DSG3-coupled beads, scFv-anti-DSG3-GFP binding; hits give low values;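 active means binding more than 3 SD below its plate's average and above zero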;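 further: hits lower antibody fragment binding to DSG3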
TRPC4 inh = inhibitors of mouse TRPC4 channel, primary screen, Fluo4 calcium, HEK293 TRPC4beta/mu-opioid cells; hit rate 0.39% among 300,000; Short transient receptor potential channel 4 (Mus musculus), Q9QUQ5; B-score at 10 µM; DAMGO-evoked Fluo4 calcium flux; hits give low values;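 active means B-score over 3 SD under the library average, no early fluorescence shift, positive overall ratio signal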
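test system = HEK293 cells with stable TRPC4beta plus mu-opioid receptor expression | detection = Fluo4 Ca2+ flux fluorescence | read-out = integrated fluorescence ratio relative to baseline, converted to per-well B score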
TRPC4 agonist = activators of mouse TRPC4 channel, primary screen, Fluo4 calcium, HEK293 TRPC4beta/mu-opioid cells; Short transient receptor potential channel 4 (Mus musculus), Q9QUQ5; Fluo4 calcium fluorescence; hits give high values; B-score at 10 µM; hit rate 0.49% among 310,000;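 active means B-score above 5 SD of library B-scores, and initial fluorescence ratio not above library mean plus 5 SD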;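 further: positive B-score marks a calcium rise read as TRPC4 activation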
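System: HEK293 cells stably co-expressing mouse TRPC4beta and mu-opioid receptor; Schedule: Fluo4 dye loading 45 min at room temperature, 110 s recording; Detection: Fluo4 fluorescence, kinetic; Evaluation: B-scored integrated calcium fluorescence ratio; Controls: buffer (low) and maximal DAMGO (high).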
TRPC6 inh = mouse TRPC6 channel inhibitors, primary screen, cell-based, HEK293, membrane potential dye | Short transient receptor potential channel 6 (Mus musculus), Q61143 | ACh-evoked depolarization; hits give low values | B-score at 10 µM | hit rate 1.1% among 310,000;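 active means B-score under library mean minus 3 SD, initial fluorescence not abnormally high, positive integrated signal ratio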;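 further: B-score derived from integrated fluorescence ratio over the kinetic read; more negative B-score means stronger inhibition of depolarization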
TRPC4 PAM = positive allosteric modulators of TRPC4, primary screen, cell-based, mouse TRPC4beta, HEK293 mu-opioid, Fluo-4 calcium. hit rate 0.42% among 310,000. B-score at 10 µM. DAMGO EC20, Fluo-4 Ca2+ flux; hits give high values;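 active means B-score of calcium response area above 5 SD of library B-scores, with initial fluorescence ratio within 5 SD of library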;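 further: B-score of integrated fluorescence ratio over time as area under calcium response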
TRPC6 activator = mouse TRPC6 channel activators, primary screen, cell-based, HEK293, membrane potential dye | Short transient receptor potential channel 6 (Mus musculus), Q61143 | hit rate 0.13% among 310,000 | B-score at 10 µM | HEK293-TRPC6 membrane potential dye fluorescence; hits give high values;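 active means B-score of the integrated fluorescence ratio above library mean plus 3 SD, and starting fluorescence ratio within library mean plus 5 SD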;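 further: higher score means more depolarization so channel activation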
TRPC4 sel inh 2 = second check of whether TRPC6 inhibitors also affect mouse TRPC4. shares compounds with TRPC6 inh. HEK293 TRPC4/MOR, membrane potential dye fluorescence; channel activated by saturating DAMGO dose. inhibition, % at 10 µM. hit rate 42% among 920. AID 2776;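 active means compounds whose fluorescence signal differed from control wells by over 3 SD, either direction, in both duplicate plates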
TRPC4 spec = mouse TRPC4 modulation by TRPC6 hits, confirmation, selectivity assay for TRPC6 inhibitor project, cell-based, HEK293 TRPC4/mu-opioid, membrane potential dye; shares compounds with TRPC6 inh; membrane potential fluorescence; activity change, negative = inhibition, % at 10 µM; hit rate 61% among 920; AID 2777, 2010;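 active means rise or fall in signal beyond 3 SD of buffer-only wells in both replicate plates, either sign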;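 further: integrated kinetic ratio of fluorescence range over baseline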
HEK293 MPD ctr 2-1 = nonspecific membrane potential effects, parental HEK293, confirmation, counter-screen for TRPC6 inhibitor project, cell-based, second counter screen | shares compounds with TRPC6 inh | parental HEK293 membrane potential dye fluorescence; maximal acetylcholine challenge after compound addition | signal change vs control, % at 10 µM | hit rate 31% among 920;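 active means membrane potential signal moving either way by over 3 SD of the maximum-effect control, in both duplicate plates, meaning non-specific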
HEK293 MPD ctr-1 = membrane potential modulation in parental HEK293, confirmation, counter-screen for TRPC6 inhibitor project, cell-based. shares compounds with TRPC6 inh. parental HEK293 membrane potential dye fluorescence. membrane potential signal change, % at 10 µM. hit rate 60% among 920. AID 2780, 2010;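 active means membrane potential signal shifting up or down by more than 3 SD of buffer-only wells, on both duplicate plates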
HEK293 MPD ctr-2 = parental HEK293 membrane potential modulation, confirmation, counter-screen for TRPC6 modulator project, cell-based; shares compounds with TRPC6 inh; hit rate 51% among 2,400; AID 488924, 2010; membrane potential dye fluorescence; membrane potential signal change, % at 10 µM;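 active means membrane potential signal moves up or down beyond 5 SD from buffer-only wells, on both duplicate plates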
HEK293 MPD ctr 2-2 = parental HEK293 nonspecific activity of TRPC6 modulators, second screen; shares compounds with TRPC6 inh; membrane potential dye fluorescence; after compound, maximal acetylcholine stimulation; inhibition, % at 10 µM; hit rate 14% among 2,400;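 active means membrane potential signal drops by more than 5 SD from the mean control signal, in both duplicate plates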;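 further: plate controls were acetylcholine ECmax control wells for no effect and buffer only wells for full effect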
TRPC4/MOR mod = TRPC4 modulation by TRPC6 hit compounds, confirmation, selectivity assay for TRPC6 modulator project, cell-based, HEK293 TRPC4/mu-opioid, membrane potential dye, mouse | shares compounds with TRPC6 inh | membrane potential fluorescence | percent change from control (negative = decrease, positive = increase), % at 10 µM | hit rate 69% among 2,400;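 active means membrane potential signal moved up or down beyond 5 SD of buffer control wells, in both duplicate plates, actives on both sides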;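 further: plate controls were assay buffer wells for no effect and DAMGO maximal-effect wells for full effect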
TRPC4 ctr inh 2 = second check of whether TRPC6 modulators also affect mouse TRPC4; HEK293 TRPC4/mu-opioid, membrane potential dye fluorescence; stimulated with maximal-effect DAMGO; shares compounds with TRPC6 inh; hit rate 55% among 2,400; inhibition, % at 10 µM;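 active means drop in membrane potential signal beyond 5 SD of the control wells in both duplicate plates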;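 further: TRPC4 counter screen for TRPC6 hits run under conditions tuned for TRPC6 not TRPC4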
TRPC6 block conf = mouse TRPC6 channel inhibitors, confirmation, HEK293 cells, membrane potential dye, duplicate; hit rate 43% among 3,300; shares compounds with TRPC6 inh; ACh-evoked depolarization; AID 488960, 2010; inhibition, % at 10 µM;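 active means fluorescence ratio falls more than 5 SD below the full-stimulation control mean, in both duplicate runs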;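 further: integrated fluorescence ratio of peak minus minimum over baseline after agonist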
TRPC6 act confirm = mouse TRPC6 channel activators, confirmation, HEK293 cells, membrane potential dye, duplicate | shares compounds with TRPC6 inh | HEK293-TRPC6 membrane potential dye fluorescence, FDSS | activation, % at 10 µM | hit rate 11% among 2,800 | AID 488961, 2010;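 active means ratio signal rise beyond 5 SD above unstimulated control wells' mean, seen in both duplicate runs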;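 further: plate controls were buffer EC0 wells for no effect and acetylcholine ECmax response for full effect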
* marks the source's active call; other numbers are inactive results; i = inactive; nt = no result shown.

SMILES	DSG3 Ab inh	TRPC4 inh	TRPC4 agonist	TRPC6 inh	TRPC4 PAM	TRPC6 activator	TRPC4 sel inh 2	TRPC4 spec	HEK293 MPD ctr 2-1	HEK293 MPD ctr-1	HEK293 MPD ctr-2	HEK293 MPD ctr 2-2	TRPC4/MOR mod	TRPC4 ctr inh 2	TRPC6 block conf	TRPC6 act confirm
O=[N+]([O-])c1ccc(-[n+]2ccc3ccccc3c2)c([N+](=O)[O-])c1	102	i	i	i	i	i	nt	nt	nt	nt	nt	nt	nt	nt	nt	nt
Cn1c(=O)c(C#N)c(-c2ccc(F)cc2)c2cc(C(=O)c3cc(Cl)cc(Cl)c3O)cnc21	105	i	i	-9.4*	i	i	44%*	-13%*	i	-158%*	nt	nt	nt	nt	76%*	i
CC1CCN(C2=C(NS(=O)(=O)c3ccc(Cl)cc3)C(=O)c3ccccc3C2=O)CC1	99	i	i	-6.5*	i	i	nt	nt	nt	nt	i	i	-10%*	52%*	i	i
COc1ccc(S(=O)(=O)N2CCCCCC2)cc1NC(=O)Cc1ccccc1	nt	i	i	-8.9*	i	i	nt	nt	nt	nt	i	i	i	i	i	i
CC[N+](C)(CC)CCC(c1ccccc1)C1CCCCC1 (configuration not stated)	383	i	i	-9.6*	i	i	i	i	-16%*	i	nt	nt	nt	nt	81%*	i
O=C1C2CCCN2C(c2cccs2)N1c1ccc(F)cc1 (configuration not stated)	107	i	i	i	i	i	nt	nt	nt	nt	nt	nt	nt	nt	nt	nt
